Compound activity from PubChem.
In the library only some 1.4% were active in any assay of this set; here they are far more common.
UBC9 SUMO inh = blocks human SUMOylation mediated by UBC9. inhibition, % at 35 µM. AID 2006. HTRF SUMOylation assay, SAE1/SAE2 + UBC9, in vitro. 290,000 tested, 0.36% active. P63279; in the data active means inhibition above about 50%, passing the limit was not always enough; inconclusive means no clear call, values can overlap the other calls
HKDC1 inhibitor = blocks human hexokinase HKDC1 activity; recombinant HKDC1, G6PDH/diaphorase resazurin coupled fluorescence; 340,000 tested, 0.16% active; inhibition, % at 20 µM;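 active means inhibition above about 35% when tested at 20 µM, limit read from the data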;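 further: plate controls were DMSO wells with enzyme for no effect and DMSO wells lacking enzyme for full effect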
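Assay system – recombinant HKDC1 (HK5) hexokinase enzyme, produced in-house · Input – HKDC1 at 5 µg/mL · Reagent – glucose plus 1 mM ATP as hexokinase substrates · Timing – 90 min reaction incubation at room temperature, dark · Measured by – G6PDH/diaphorase-coupled fluorescence, 1 mM NADP, 100 µM resazurin, 525/613 nm · Benchmarks – DMSO-enzyme wells negative, buffer-substituted wells positive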
DTT redox prof = compounds producing H2O2 with reducing agent – biochemical, NIH compound library profiling, artefact control for MLSCN library redox annotation, primary screen | DTT-dependent redox cycling H2O2, phenol red/HRP absorbance; 100% = 100 µM peroxide control, 0% = buffer | activation, % at 10 µM | 200,000 tested, 0.03% active | AID 878;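 active means activation of at least 50% relative to the plate's high and low controls in the primary single-dose screen; inactive means activation below 50%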;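 further: compound incubated with DTT at 0.8 mM final as the reducing agent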
GSTO1 counter = blocks human GSTO1 in RBBP9 counter-screen. recombinant GSTO1, activity-based probe fluorescence polarization. inhibition, % at 5.96 µM. 300,000 tested, 1.1% active. AID 1974;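 active means inhibition above the campaign mean inhibition plus 3 SD, cut at about 35% in these data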;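 further: 0% = GSTO1-1 with DMSO and 100% = wells lacking GSTO1-1 enzyme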
Apaf-1 inh = inhibitors of human Apaf-1 apoptosome | O14727 | reconstituted apoptosome caspase-3 activity, DEVD-Rh110 fluorescence | inhibition, % at 20 µM | 330,000 tested, 0.71% active | AID 489030; active means inhibition of at least 40% at 20 µM;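 further: plate controls were DMSO wells for no effect and DEVD-CHO caspase inhibitor wells for full effect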
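System: reconstituted apoptosome with Apaf-1, cytochrome c, caspase-9, procaspase-3, dATP; Signal: Rh110 fluorescence intensity; Schedule: 30 min compound preincubation, 50 min activation, room temperature; Reagent: cytochrome c trigger plus (Z-DEVD)2-Rh110 caspase-3 substrate.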
The depositor's hits bear a star; ? = inconclusive; nt = no result shown.

SMILES | UBC9 SUMO inh | HKDC1 inhibitor | DTT redox prof | GSTO1 counter | Apaf-1 inh
O=[N+]([O-])c1ccc(CSCc2ccc([N+](=O)[O-])cc2)cc1 | nt | -3.0 | nt | nt | nt
O=C(CCS(=O)(=O)c1ccc(Cl)cc1)Nc1nnc(-c2ccco2)o1 | nt | -3.1 | nt | 1.8 | 2.6
Fc1cc(F)cc(Nc2nc(Cl)nc(NC3CCCC3)n2)c1 | nt | 8.7 | nt | nt | 25.7
Fc1ccc(C2Nc3cccc4cccc(c34)N2)cc1 | -12.3 | 15.1 | nt | 37.1* | 22.0
CCn1c2ccccc2c2cc(NC(=O)COC(=O)c3ccccc3F)ccc21 | -8.1 | 8.3 | -0.5 | 2.7 | -4.3
N#Cc1c(N(CCO)CCO)nc(N)c2c(N)nc3c(c12)CC(=O)N3CC1CCCO1 (configuration not stated) | 100.9* | 9.3 | nt | 32.1 | 97.6*
O=C(COc1ccc(Cl)cc1Cl)Nc1ccc(C(=O)Nc2ccccc2C(=O)O)cc1 | 59.4* | 15.7 | nt | -39.8 | 6.9
CN(CCO)c1cc(Sc2nc3ccccc3s2)c2nonc2c1[N+](=O)[O-] | 6.7 | 3.9 | 1.1 | 25.5 | 51.8*
COc1cccc(/C=C(\C)C(=O)c2c(C)cc(C)[nH]c2=O)c1OC | 6.8 | -4.2 | nt | -2.4 | 1.0
CN(c1ccccc1)S(=O)(=O)c1cccc(C(=O)NCCc2ccc(O)c(O)c2)c1 | 9.9 | 1.1 | -2.3 | 39.0* | 7.3
COc1ccc2[nH]c3c(C)c4ccncc4c(C)c3c2c1 | 17.8 | 3.5 | nt | 12.0 | 76.4*
O=C(/C=C/c1ccc(O)c(O)c1)OC(Cc1ccc(O)c(O)c1)C(=O)O (configuration not stated) | 19.2 | 7.9 | nt | 55.0* | 0.1
O=C(O)CCC1c2cc3c4cc2OC2Oc5cc6c(cc51)C(CCC(=O)O)c1cc5c7cc1OC(O6)c1cc6cc(c1)Oc1cc(cc(C(=O)O)c1)Oc1cc8cc(c1)C(Oc1cc(c(cc1C5CCC(=O)O)C3CCC(=O)O)OC(O4)c1cc(cc(c1)Oc1cc(cc(C(=O)O)c1)O8)Oc1cc(cc(C(=O)O)c1)Oc1cc(cc2c1)Oc1cc(cc(C(=O)O)c1)O6)O7 (configuration not stated) | nt | nt | nt | -181.6 | 98.7*
COC(=O)C1=C(C)N(Cc2ccccc2)C(=NCc2ccco2)N[C@H]1c1cccc(F)c1 | nt | 1.5 | nt | nt | 37.6
CC(=O)Nc1ccc(N(C(=O)Cn2nnc3ccccc32)C(C(=O)NC2CCCC2)c2ccc(O)c(O)c2)cc1 (configuration not stated) | -2.5 | -5.8 | -0.6 | 42.7* | 6.7
Nc1nc(C(F)(F)F)cc(=O)[nH]1 | 6.7 | -8.7 | nt | 4.1 | -7.1
CCOc1ccc(Nc2nc(N)nc(CCl)n2)cc1 | 7.9 | 0.9 | nt | 81.8* | -13.8
COc1ccc(O)c(/C=N/NC(=S)Nc2cccc(S(=O)(=O)N(C)C)c2)c1 | -31.8 | -30.6 | -0.4 | -20.3 | nt
CN(CC(=O)N1CCc2ccccc2C1)c1ccccc1 | 18.0 | -0.1 | nt | 10.9 | 2.1
O=C(O)COc1cnc2ccccc2n1 | 18.2 | -6.9 | -0.5 | -4.0 | -1.4
COc1ccccc1N1CCN(/N=C/c2ccc(O)c(O)c2)CC1 | 5.0 | 10.0 | -0.5 | 51.5* | 7.8
CC(C)c1onc(C(=O)NCc2ccccc2)c1[N+](=O)[O-] | 1.8 | -9.2 | -0.5 | 37.5* | -34.2
C=C(C)CN(CC)c1nc(N)c2c(N)nc3c(c2c1C#N)CC(=O)N3C12CC3CC(CC(C3)C1)C2 | 61.7* | 7.9 | 1.4 | 26.5 | 15.5
COC(=O)c1cc(O)c(O)c(O)c1 | -4.1 | -4.6 | 0.2 | 47.3* | 6.0
Cc1[nH]c2ccccc2c1/C=N/NC(N)=S | -0.7 | -3.0 | nt | -5.7 | -10.9
SMILES | UBC9 SUMO inh | HKDC1 inhibitor | DTT redox prof | GSTO1 counter | Apaf-1 inh
COc1ccc(C(=O)OCCc2sc[n+](CC(=O)c3ccccc3)c2C)cc1 | -8.7 | 4.2 | nt | -6.9 | 27.1
COc1cccc(NC(=O)COc2nc3ccccc3nc2C)c1 | 2.3 | 5.8 | 0.2 | -4.0 | 1.8
COC(=O)/C(C(C)=O)=C(\C=C\N(C)C)N(C)C | 16.3 | -7.4 | -0.1 | 2.6 | -16.0
CCn1c2ccccc2c2cc(NC(=O)COC(=O)c3ccc(NC(=O)CC#N)cc3)ccc21 | nt | -4.7 | nt | 35.8* | 23.4
O=C(CSc1nnnn1C1CC1)N1CCN(c2ccccc2F)CC1 | nt | -3.7 | nt | nt | -7.9
COc1ccc(CN2C(=O)Cc3c2nc(N)c2c(N)nc(N4CCCCC4)c(C#N)c32)cc1 | 29.8 | nt | 0.6 | 47.6* | 51.1*
CC(OC(=O)Cc1n[nH]c(=O)c2ccccc12)C(=O)Nc1ccc(F)cc1Cl (configuration not stated) | nt | -0.2 | nt | 7.5 | -1.4
Nc1ccc2nc(-c3ccccc3)sc2c1 | 56.6* | 10.1 | -0.3 | 1.6 | 3.5
C=CCn1c(SCC(=O)Nc2cccc(S(=O)(=O)N(C)c3ccccc3)c2)nnc1C1CC1 | nt | -2.5 | nt | -2.6 | 16.8
COc1ccc(CNC(=O)COC(=O)CN2C(=O)C3CC=CCC3C2=O)cc1 (configuration not stated) | nt | -0.5 | nt | nt | -2.5
Oc1cc2c(cc1O)C1c3ccc(O)c(O)c3OCC1(O)C2 (configuration not stated) | 24.7 | 6.5 | 0.6 | 49.0* | 11.8
COc1ccc(N=C2NC(=O)/C(=C\c3ccco3)S2)cc1 | 61.6* | -2.6 | -0.5 | 5.9 | 12.6
Oc1c(Br)cc(/C=N/n2c(-c3ccccc3)n[nH]c2=S)c(Br)c1O | 55.3* | nt | nt | -26.4 | nt
CCc1cc(=O)oc2c3c(cc(OCC(=O)NCCCCCC(=O)O)c12)OC(C)(C)CC3 | 53.1* | 11.8 | nt | 0.2 | -2.8
CCc1cc2c(=O)c(Oc3ccccc3F)c(C)oc2c(CN(C)C)c1O | 63.5* | -2.5 | 2.0 | 8.4 | -1.5
Cc1ccc(N2CC(C(=O)N3CCCCC3)CC2=O)cc1C (configuration not stated) | 8.0 | 2.5 | nt | 2.5 | -9.6
CC(NC(=O)CCc1nnc(CCCc2ccccc2)o1)c1ccccc1 (configuration not stated) | 24.4 | -5.8 | 0.8 | 5.8 | -0.5
COc1ccc(N2CCN(C(=O)c3cccc(Br)c3)CC2)c([N+](=O)[O-])c1 | 6.2 | -2.3 | -0.2 | 12.1 | 8.7
Cc1ccc(C)c(NC(=O)COC(=O)c2ccc3c(c2)OCCO3)c1 | nt | 5.9 | nt | nt | 14.7
COc1ccccc1NC(=O)c1c(NC(=O)c2ccco2)sc2c1CCC2 | 30.1 | -6.8 | -0.6 | 4.2 | 4.5
c1coc(-c2nnc3sc(Cc4cccs4)nn23)c1 | 49.4 | 12.6 | -0.3 | 5.5 | -4.2
Cc1ccc(C2(c3ccccc3)NC(=O)N(CC(=O)NC3CCCCC3)C2=O)cc1C (configuration not stated) | nt | -0.3 | nt | nt | 16.4
CCCCCC#CCC#CCC#CCC#CCCCC(=O)O | 58.2* | nt | 0.3 | 29.5 | 40.8*
